Assay outcomes as filed in PubChem.
KCNK9 inh = KCNK9 potassium channel inhibitors, primary screen, HEK293 cells, thallium flux. Potassium channel subfamily K member 9 (Homo sapiens), Q9NPC2. FluxOR thallium flux fluorescence; stronger effect = lower value. B-score at 10 µM. 310,000 compounds, 1.2% hits. AID 488922, 2010;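 active means ratio B-score over 3 SD below the library mean, with starting fluorescence within 5 SD of its mean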;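 further: negative B-score means less thallium flux so channel inhibition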
KCNK3 block = human KCNK3 channel inhibitors, primary screen, CHO cells, FluxOR thallium flux, B-score | B-score at 10 µM | FluxOR fluorescence; stronger effect = lower value | Potassium channel subfamily K member 3 (Homo sapiens), O14649 | AID 602410, 2012 | 340,000 compounds, 0.84% hits;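 active means B-score under library mean minus 4 SD, starting fluorescence ratio at most library mean plus 5 SD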;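 further: more negative B-score means stronger inhibition of thallium flux through KCNK3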
KCNQ1 block = inhibitors of human KCNQ1 channel, primary screen, cell-based, thallium flux, high-throughput; 310,000 compounds, 1.3% hits; B-score at 10 µM; AID 2642, 2010; Potassium voltage-gated channel subfamily KQT member 1 (Homo sapiens), P51787; CHO-K1 KCNQ1, FluxOR thallium flux fluorescence; stronger effect = higher value;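 active means compounds whose thallium flux B-score, printed positive for inhibition, exceeds three library SD while starting fluorescence stays within three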;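 further: channel opened by potassium depolarization with thallium stimulus after 20 min compound exposure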
KCNQ1 pot = potentiators or activators of KCNQ1 channel, primary screen, cell-based, thallium flux, high-throughput; Potassium voltage-gated channel subfamily KQT member 1 (Homo sapiens), P51787; CHO-K1 KCNQ1, thallium flux FluxOR fluorescence; stronger effect = higher value; B-score at 10 µM; 310,000 compounds, 0.35% hits; AID 2648, 2010;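 active means fluorescence ratio B-score, a plate-corrected score, at least three library SD, with initial intensity B-score within 5 SD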
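System: Stable KCNQ1 CHO-K1 line | Incubation: 90 min dye loading and 20 min compound exposure, both at room temperature | Measure: Ratio B score | Medium: Assay buffer for compound exposure, DMSO matched across wells | Compound dosing: Single-concentration screen | Probe or stimulus: K+/Tl+ depolarizing stimulus | Measured by: Kinetic FluxOR fluorescence, 10 s baseline plus 110 s post-stimulus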
hERG rescue = hERG rescue from dofetilide block, primary screen, cell-based, CHO-hERG, FluxOR thallium flux, dofetilide IC70. dofetilide IC70 present. Voltage-gated inwardly rectifying potassium channel KCNH2 (Homo sapiens), Q12809. AID 1511, 2009. activation (rescue from dofetilide block), less the hit threshold, % at 10 µM. 310,000 compounds, 0.51% hits;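 active means activation above the mean of controls blocked by dofetilide plus 5 SD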;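 further: thallium influx through hERG after potassium depolarization seen as dye fluorescence rise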
Target sequence (Q12809 whole entry, looked up): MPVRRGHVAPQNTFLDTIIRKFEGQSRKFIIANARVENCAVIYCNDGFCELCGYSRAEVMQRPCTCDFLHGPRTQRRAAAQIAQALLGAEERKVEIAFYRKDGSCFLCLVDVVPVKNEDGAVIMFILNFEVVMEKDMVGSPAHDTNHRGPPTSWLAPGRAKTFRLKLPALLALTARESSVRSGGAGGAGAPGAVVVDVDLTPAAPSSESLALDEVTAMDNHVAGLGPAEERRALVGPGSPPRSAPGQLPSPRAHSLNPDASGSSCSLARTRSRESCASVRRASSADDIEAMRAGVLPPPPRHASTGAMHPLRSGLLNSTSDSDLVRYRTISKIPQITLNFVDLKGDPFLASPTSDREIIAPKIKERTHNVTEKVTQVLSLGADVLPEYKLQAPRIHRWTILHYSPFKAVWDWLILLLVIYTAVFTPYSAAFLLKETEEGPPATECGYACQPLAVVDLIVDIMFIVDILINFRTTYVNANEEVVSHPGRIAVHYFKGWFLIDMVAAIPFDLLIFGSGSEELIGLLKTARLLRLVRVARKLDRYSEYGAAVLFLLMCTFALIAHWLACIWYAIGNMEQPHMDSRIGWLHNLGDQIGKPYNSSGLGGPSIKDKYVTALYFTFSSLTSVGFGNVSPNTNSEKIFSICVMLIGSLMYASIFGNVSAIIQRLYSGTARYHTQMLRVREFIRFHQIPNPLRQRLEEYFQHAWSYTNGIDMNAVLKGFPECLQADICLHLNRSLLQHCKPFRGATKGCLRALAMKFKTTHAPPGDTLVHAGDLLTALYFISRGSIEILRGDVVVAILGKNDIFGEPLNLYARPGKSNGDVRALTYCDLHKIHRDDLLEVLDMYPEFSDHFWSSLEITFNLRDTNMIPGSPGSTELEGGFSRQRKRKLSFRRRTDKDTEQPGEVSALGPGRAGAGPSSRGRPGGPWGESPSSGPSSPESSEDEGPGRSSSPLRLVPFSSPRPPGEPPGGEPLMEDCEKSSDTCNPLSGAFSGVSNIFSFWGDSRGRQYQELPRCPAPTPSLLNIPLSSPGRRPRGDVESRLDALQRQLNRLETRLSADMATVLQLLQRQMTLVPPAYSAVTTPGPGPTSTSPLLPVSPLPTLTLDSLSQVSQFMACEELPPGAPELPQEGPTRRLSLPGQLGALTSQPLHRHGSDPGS
Kir21 block = inhibitors of mouse Kir2.1 inward-rectifier potassium channel; HEK293-Kir2.1, FluxOR thallium flux fluorescence; stronger effect = lower value; AID 1672, 2009; B-score at 10 µM; Inward rectifier potassium channel 2 (Mus musculus), P35561; 310,000 compounds, 0.85% hits;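 active means fluorescence ratio B-score at or below minus 3 SD of library scores, with starting-brightness B-score within 2 SD, cut at about -4.2 in these data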;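 further: channel flux triggered by added potassium and thallium sulfate stimulus; B-score of peak minus minimum fluorescence over baseline after thallium stimulus; more negative B-score means stronger Kir2.1 block with less thallium influx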
KCNK3 inh conf = retest of human KCNK3 channel inhibitors, confirmation, CHO cells, FluxOR thallium flux, triplicate | shares compounds with KCNK3 block | FluxOR fluorescence; 0% buffer, 100% carvedilol maximal block | ratio percent of control, % at 10 µM | 2,400 compounds, 99% hits | AID 651638, 2012;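 active means ratio percent of control, averaged over triplicates, above buffer control mean plus 5 SD, cut at about 64% in these data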;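 further: ratio is the fluorescence rise from min to max over baseline after thallium stimulus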
KCNK3 noninduced = thallium flux inhibition in non-induced cells, primary screen, counter-screen for KCNK3 inhibitor project, cell-based, non-induced KCNK3 line, FluxOR thallium, triplicate; 2,400 compounds, 40% hits; thallium flux ratio (lower = more inhibition) at 10 µM; non-induced KCNK3 parental cells; stronger effect = lower value; shares compounds with KCNK3 block;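 active means thallium flux ratio, averaged over three wells, more than 5 SD below the buffer control mean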;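 further: host cells are CHO cells without KCNK3 induction; ratio is peak minus trough fluorescence over baseline then normalized to buffer controls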
Starred values were filed as active, the others as inactive; i = inactive; nt = no result given. Most compounds without a hit are left out; they make up all but 3.7% or so of the library.

SMILES | KCNK9 inh | KCNK3 block | KCNQ1 block | KCNQ1 pot | hERG rescue | Kir21 block | KCNK3 inh conf | KCNK3 noninduced
Cc1cccc(CSC2=NCCN2S(=O)(=O)c2ccc(F)cc2)c1 | i | -8.87* | i | i | -9.1 | -1.01 | 105.0* | i
O=C(/C=C/c1ccccc1Cl)c1cccnc1 | i | -9.73* | i | i | -16.9 | -4.18 | 86.3* | i
O=[N+]([O-])c1c(Nc2ccccc2O)ccc2nonc12 | i | i | i | i | -1.1 | 1.48 | nt | nt
COc1ccc(NC(=O)COC(=O)c2c3c(nc4ccccc24)CCCC3)cc1Cl | -9.67* | -9.1* | i | i | -5.5 | -0.54 | 120.0* | 0.147*
Cc1ccc(N2CCN(c3ncccc3[N+](=O)[O-])CC2)c(C)c1 | i | -8.8* | i | i | -4.7 | 0.56 | 108.3* | 0.152*
CC(C)n1cc(-c2ccc(Cl)cc2)cc(C#N)c1=O | i | -10.2* | i | i | 0.3 | 3.15 | 106.7* | i
CCn1c(COc2ccc(C)cc2)nc2ccccc21 | i | -12* | i | i | -5.1 | -0.75 | 111.7* | i
Cc1nc(SCc2ccccc2C#N)n[nH]1 | i | i | i | i | -6.5 | 0.41 | nt | nt
CC1(C)Cc2c(cnn2-c2cccc(F)c2)C(NC(=O)CN2CCCC2=O)C1 (stereo unspecified) | i | i | i | i | -3.1 | 0.19 | nt | nt
Cc1cc(-c2nnc(CSc3nnc(NC(=O)c4ccc(C(C)(C)C)cc4)s3)o2)ccc1[N+](=O)[O-] | i | i | i | i | -4.7 | -0.8 | nt | nt
CC(C)n1c(N2CCN(S(=O)(=O)c3cccc([N+](=O)[O-])c3)CC2)nc2ccccc21 | i | i | i | i | -3.1 | -0.44 | nt | nt
COc1ccccc1C(=O)Nc1ccccc1SC(=O)c1ccccc1OC | -12.9* | -9.41* | i | i | -19.6 | 0.11 | 112.7* | i
Cc1nn(C)cc1S(=O)(=O)NCc1ccc2c(c1)OCO2 | i | i | i | i | -4.8 | 2.11 | nt | nt
N#Cc1ccc(N2Cc3ccccc3C2=NC(=O)c2cccnc2Cl)cc1 | i | i | i | i | -7.6 | 2.06 | nt | nt
COc1ccc(C(=O)c2cnc3ccccc3c2-c2ccccc2)cc1 | i | -9.24* | i | i | -9.3 | 0.17 | 112.0* | i
COCCNC(=S)N/N=C/c1c2ccccc2cc2ccccc12 | i | -14* | i | i | -26.8 | 0.64 | 110.0* | i
N#C/C(=C\c1ccccc1)C(=O)OCC(=O)N1CCCC1 | i | i | i | i | -19.6 | 1.04 | nt | nt
O=C(Nc1cccc(NC(=O)c2ccccc2)n1)c1ccccc1 | i | -10.3* | i | i | -5.3 | 1.28 | 97.0* | i
CC1Cc2ccccc2N1S(=O)(=O)c1cccs1 (stereo unspecified) | i | -9.41* | i | i | -15.2 | -2.72 | 123.7* | 0.131*
CCc1cc2c(=O)n(Cc3ccco3)c(SCC(=O)N(C)C3CCS(=O)(=O)C3)nc2s1 (stereo unspecified) | i | -9.92* | i | i | -16.8 | 0.27 | 100.0* | i
Cc1csc(SC(C)C(=O)NCC2CCCCC2)n1 (stereo unspecified) | i | i | i | i | -2.4 | -2.11 | nt | nt
Cc1nc(N2CCN(C)CC2)c2c(C)c(C(=O)Nc3ccc(F)cc3)sc2n1 | i | i | i | i | -3.6 | 0.37 | nt | nt
COc1cccc(OC)c1NC(=O)C1CCCN1C(=O)Nc1cccc(Cl)c1 (stereo unspecified) | i | i | i | i | -4.0 | 1.24 | nt | nt
Cc1ccc(S(=O)(=O)Nc2ccccc2N=Cc2c(F)c(F)c(F)c(F)c2F)cc1 | nt | -11.7* | nt | nt | nt | nt | 114.0* | 0.146*
Cc1cc(C)cc(OCC(=O)NC2CCCc3ccccc32)c1 (stereo unspecified) | i | i | i | i | -7.6 | -0.07 | nt | nt
SMILES | KCNK9 inh | KCNK3 block | KCNQ1 block | KCNQ1 pot | hERG rescue | Kir21 block | KCNK3 inh conf | KCNK3 noninduced
COc1ccc(C(=O)Nc2ccccc2C(N)=O)cc1 | i | i | i | i | -6.9 | 0.3 | nt | nt
Cc1ccc(NC(=O)c2cc(C(C)(C)C)nn2Cc2ccccc2)cc1 | i | -16.2* | i | i | -16.6 | 0.48 | 147.7* | i
Cc1sc2ncnc(N3CCC(C(=O)Nc4ccc(Br)cc4Br)CC3)c2c1C | i | -8.75* | i | i | -9.5 | -2.88 | 113.0* | i
O=C1CC(c2ccccc2)(c2ccccc2)c2ccccc21 | nt | i | nt | nt | nt | nt | nt | nt
Cc1cccc(Nc2nc(-c3ccncc3)cs2)c1 | i | i | i | i | -8.6 | 0.95 | nt | nt
O=C(CN1CCCc2ccccc21)Nc1cc(S(=O)(=O)N2CCCC2)ccc1Cl | nt | i | nt | nt | nt | nt | nt | nt
COc1cccc(C(=O)NCCSCc2ccccc2Cl)c1 | i | -9.81* | i | i | -16.0 | -1.67 | 98.7* | i
O=C1C(CO)C(CO)C(CO)C1CO (stereo unspecified) | nt | i | nt | nt | nt | nt | nt | nt
O=C(COc1cccc2ccccc12)N1c2ccccc2CCc2ccccc21 | i | -12.7* | i | i | -21.9 | -0.57 | 119.7* | 0.151*
COc1ccc(-c2csc(N(CC3CCCO3)C(=O)c3ccccc3)n2)cc1 (stereo unspecified) | i | -8.91* | i | i | -10.3 | -0.33 | 89.0* | i
CCOC(=O)C1=C(c2ccccc2)NC(=O)N(C(C)=O)C1c1cccc([N+](=O)[O-])c1 (stereo unspecified) | i | i | i | i | -1.2 | 1.03 | nt | nt
CCN(CC)S(=O)(=O)c1ccc(C(C)NC(=O)C2CCCN2C(=O)c2cccs2)cc1 (stereo unspecified) | nt | i | nt | nt | nt | nt | nt | nt
COc1cccc(C(=O)Nc2cccc(NC(=O)c3ccccc3Cl)c2)c1 | i | -12.2* | i | i | -2.1 | 1.04 | 96.3* | i
CC(=O)Nc1ccc(N(C(=O)c2ccco2)C(C(=O)NC2CCCC2)c2ccncc2)cc1 (stereo unspecified) | i | i | i | i | -2.6 | 1.99 | nt | nt
